Series [1] is classed as in vivo, Male Sprague Dawley rats. Conditions: anaesthetized rats, s.c. 20 μL insulin aspart/iomeprol 80/20; p < 0.001. The procedure, abridged:
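Male rats on a high-fat diet (60% fat from weaning to 22 weeks, then 45%) or a low-fat diet (10% fat), aged 36–38 weeks, were isoflurane-anaesthetized. They received 20 μL test insulin mixed 80/20 with iomeprol s.c. in the neck or flank. μCT scans ran to 13 min (neck) or 17 min (flank). Tail blood was taken at 5 and 15 min and measured by luminescent oxygen channelling immunoassay. Three (neck) or four (flank) repeats per rat; mean ± SEM.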

Series [2] is described as follows: Insulin absorption upon s.c. neck dosing in HFD and LFD rats. The series is classed as in vivo, Male Sprague Dawley rats. Conditions: 12 nmol, HFD n = 22, LFD n = 10, p < 0.01. The procedure, abridged: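 Rats aged 33–34 weeks, fed a high-fat (60% fat to 22 weeks, then 45%) or low-fat (10% fat) diet from weaning, received 12 nmol test insulin (20 μL) s.c. in the neck. Sublingual-vein blood was drawn at 5, 15 and 60 min, and plasma levels were measured by luminescent oxygen channelling immunoassay. Each rat was dosed five times; mean ± SEM.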

Take insulin aspart: in series [1], the “mean insulin concentration at 5 and 15 min, flank compared with neck dosing” value was “significantly lower”. Further, in series [2], the “area under the curve (AUC0–60 min), HFD compared with LFD group” value is reported as “reduced”.

The values above are taken from PMC6587326 (Obesity Science & Practice, 2019).
